Assay outcomes as filed in PubChem BioAssay.
NPY-Y1 antag – NPY-Y1 receptor antagonists, primary screen, cell-based | 200,000 compounds, 1% hits | Neuropeptide Y receptor type 1 (Homo sapiens), P25929 | HEK293-CNG Y1 cells, membrane potential fluorescence; NPY at EC95, then isoproterenol | inhibition, % at 3.6 µM;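 active = inhibition above the campaign mean inhibition of all tested compounds plus 3 SD, cut at about 20% in these data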;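 also: 0% = DMSO wells given NPY plus isoproterenol and 100% = isoproterenol alone without NPY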
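Material: HEK293 Y1/CNG channel cell line; also added: NPY (25 nM), isoproterenol (1 µM), Ro 20-1724 (25 µM); doses: one concentration, 3.6 µM, in 0.4% DMSO; schedule: compound incubation 1 h at room temperature, readout 45 min post-stimulation; technique: membrane potential fluorescence; measure: fluorescence ratio normalized to % inhibition between controls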
NPY1 pot ag – NPY-Y1 receptor potentiators or agonists, primary screen, cell-based; Neuropeptide Y receptor type 1 (Homo sapiens), P25929; NPY-Y1 expressing cells, potentiator/agonist activation; activation, % at 3.6 µM; 220,000 compounds, 0.37% hits; in the data active = activation above about 33%, passing the limit was not always enough;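 also: cells stimulated with NPY at EC10 then isoproterenol at EC100; 0% = low agonist plus stimulus and 100% = saturating agonist plus stimulus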
WT yeast gro inh – growth inhibition of WT strain, primary screen, mitochondrial fusion inhibitor project, WT and mutant strains, chemical genetic. mitochondrial fusion phenotypic screen. inhibition, % at 10 µM. 190,000 compounds, 2.1% hits; in the data active = inhibition above about 58%; tested in S. cerevisiae
NPY Y2 blocker – NPY-Y2 receptor antagonists, primary screen, cell-based; Neuropeptide Y receptor type 2 (Homo sapiens), P49146; NPY-Y2 expressing cells, antagonist mode; 140,000 compounds, 0.99% hits; inhibition, % at 2.7 µM; in the data active = inhibition above about 17%;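 also: 0% = vehicle with agonist challenge and 100% = reference antagonist with challenge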
Target sequence (P49146 whole entry, looked up): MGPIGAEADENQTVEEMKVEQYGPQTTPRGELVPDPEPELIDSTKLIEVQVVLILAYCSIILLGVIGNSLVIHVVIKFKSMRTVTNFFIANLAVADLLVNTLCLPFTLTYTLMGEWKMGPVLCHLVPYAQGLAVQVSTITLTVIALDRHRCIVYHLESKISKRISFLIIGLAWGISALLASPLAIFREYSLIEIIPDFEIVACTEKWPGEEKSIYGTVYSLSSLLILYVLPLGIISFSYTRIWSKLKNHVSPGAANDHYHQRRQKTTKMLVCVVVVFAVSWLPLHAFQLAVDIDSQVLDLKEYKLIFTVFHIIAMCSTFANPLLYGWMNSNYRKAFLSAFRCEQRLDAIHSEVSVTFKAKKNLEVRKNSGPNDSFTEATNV
RAM network inh – inhibitors of the yeast RAM network, primary screen, dse1pr::URA3 reporter, 5-FOA selection; S. cerevisiae dse1pr::URA3 reporter, 5-FOA growth OD615, 2 d; analog-sensitive cbk1-as2 kinase mutant strain; inhibition, % at 50 µM; AID 868, 2007; 190,000 compounds, 1.8% hits;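 active = inhibition above a set limit, 3 SD over mean compound inhibition, cut at about 8.4% in these data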;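 also: 0% = DMSO-only wells with no growth and 100% = 10 µM 1-NA-PP1 full growth; inhibition rescues growth on 5-FOA so higher OD means more RAM inhibition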
NPY-Y2 PAM-ag – NPY-Y2 potentiators or agonists, primary screen, cell-based. 220,000 compounds, 0.45% hits. cells expressing NPY-Y2, potentiator/agonist read-out. Neuropeptide Y receptor type 2 (Homo sapiens), P49146. activation, % at 3.6 µM; in the data active = activation above about 27%;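 also: cells stimulated with NPY near EC25 plus isoproterenol at EC100; 0% = vehicle plus submaximal agonist and 100% = vehicle plus saturating agonist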
NPY-Y2 pot conf – NPY-Y2 potentiators or agonists, confirmation, cell-based; shares compounds with NPY-Y2 PAM-ag; cell-based NPY-Y2 potentiator/agonist assay; activation, % at 3.6 µM; 450 compounds, 20% hits; in the data active = activation above about 33%
NPY-Y1 potentiator – NPY-Y1 potentiators or agonists, counter-screen for NPY-Y2 potentiator project, cell-based, fluorescence. shares compounds with NPY-Y2 PAM-ag. Y1 HEK293-CNG cells, membrane potential fluorescence. activation, % at 3.6 µM. 450 compounds, 20% hits. AID 1651, 2009; in the data active = activation above about 45%;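 also: cells stimulated with submaximal NPY then isoproterenol with phosphodiesterase inhibitor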
NPY-Y1 agonist 2 – NPY-Y1 direct agonists, selectivity assay for NPY-Y2 potentiator project, cell-based, fluorescence | shares compounds with NPY-Y2 PAM-ag | HEK293 Y1-CNGC, membrane potential fluorescence, agonism | activation, % at 3.6 µM | 450 compounds, 37% hits | AID 1702, 2009;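 active = activation above the mean of DMSO-only control wells plus 3 SD, cut at about 18% in these data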;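 also: cells stimulated with 1 µM isoproterenol plus the PDE inhibitor Ro 20-1724; 0% = isoproterenol with DMSO and no NPY and 100% = 40 nM NPY; Y1 agonists lower the membrane potential dye signal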
CNGC inhibitor – CNGC cAMP sensor activity inhibitors, counter-screen for NPY-Y2 potentiator project, cell-based, HEK293-CNG parental, membrane potential fluorescence | isoproterenol cAMP | 450 compounds, 32% hits | inhibition, % at 3.6 µM | AID 1703, 2009 | shares compounds with NPY-Y2 PAM-ag;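 active = inhibition above the control-well mean plus 3 SD of those wells, cut at about 22% in these data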;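 also: 0% = DMSO with isoproterenol and 100% = DMSO without isoproterenol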
NPY-Y2 ag 2 – NPY-Y2 direct agonists, counter-screen for NPY-Y2 potentiator project, cell-based, fluorescence | shares compounds with NPY-Y2 PAM-ag | HEK293 Y2/CNGC cells, membrane potential fluorescence, agonist mode | activation, % at 3.6 µM | 450 compounds, 56% hits | AID 1710, 2009;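 active = activation above the mean of solvent-only control wells plus 3 SD, cut at about 10% in these data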;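 also: cells stimulated by isoproterenol with no NPY added so direct agonism is tested; 0% = DMSO with isoproterenol alone and 100% = NPY at EC100 plus isoproterenol; agonism lowers probe fluorescence through less cAMP and CNG channel opening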
* = called active by the depositor; . = no result shown. Most compounds without a hit are left out; they make up all but 4.9% or so of the library.

SMILES | NPY-Y1 antag | NPY1 pot ag | WT yeast gro inh | NPY Y2 blocker | RAM network inh | NPY-Y2 PAM-ag | NPY-Y2 pot conf | NPY-Y1 potentiator | NPY-Y1 agonist 2 | CNGC inhibitor | NPY-Y2 ag 2
CC(C)NC(=S)N=Nc1c(O)[nH]c2ccc([N+](=O)[O-])cc12 | -1 | 23 | -6 | . | 5 | 35* | 17 | 29 | 19* | 17 | 22*
S=C(Nc1ccc(Nc2ccccc2)cc1)Nc1ccccn1 | -12 | 30 | 81* | . | 6 | 33* | 19 | 3 | 10 | 4 | 14*
CC1=CC(C)(C)n2c(O)c(N=NC(N)=S)c3c(C)c(C)cc1c32 | . | 40 | . | . | . | 0 | . | . | . | . | .
O=C(O)c1ccc(OCc2cn3ccccc3n2)cc1 | . | 9 | . | . | . | 101* | 2 | 7 | -1 | 3 | 13*
CCc1ccc(N2Cc3ccccc3C2)cc1 | . | -16 | . | . | . | 5 | . | . | . | . | .
Cc1ccc(-c2nc(=S)c3c(n2CC2CCCO2)CC(C)(C)OC3)cc1 (configuration not stated) | 3 | 8 | -9 | 5 | 2 | -1 | . | . | . | . | .
N#C/C(=C(/O)c1cccc(F)c1)c1nc2ccccc2s1 | . | 11 | . | . | . | 103* | -2 | -14 | -15 | -9 | 4
COc1ccc(CN(C(=O)CSc2nnc(-c3ccc(F)cc3)o2)c2ccc(F)cc2)cc1 | 6 | -24 | 46 | 12 | 7 | -10 | . | . | . | . | .
Cc1ccc2nc(Cl)c(/C=N/Nc3ccc(C(=O)O)cc3)cc2c1 | . | 4 | . | . | . | -1 | . | . | . | . | .
O=c1cc(CSc2ccccc2)nc(-c2ccccc2)[nH]1 | 6 | -4 | -2 | . | 3 | -5 | . | . | . | . | .
COc1cccc(-c2nn(-c3ccccc3)cc2CN(C)Cc2ccon2)c1 | 10 | 12 | 12 | . | 1 | -9 | . | . | . | . | .
CCNc1nc(Oc2ccc(OC)cc2)cc(C(F)(F)F)n1 | 1 | -25 | 25 | . | 0 | -9 | . | . | . | . | .
COc1ccccc1NC(=O)c1nn(C)cc1Br | 0 | 21 | -2 | 8 | 1 | -13 | . | . | . | . | .
CC(C)(C)N(Cc1cc2ccccc2[nH]c1=O)C(=O)c1cccnc1 | -2 | 14 | -12 | -1 | 2 | 85* | -1 | 0 | 0 | 1 | 1
O=C(C1CCCN(Cc2cccc(F)c2)C1)N1CCCCC1 (configuration not stated) | 8 | -8 | -5 | 4 | 1 | 5 | . | . | . | . | .
O=C(COC(=O)/C=C/c1ccco1)NCc1ccccc1Cl | 6 | 2 | 8 | . | 1 | 0 | . | . | . | . | .
CCC(C)NS(=O)(=O)c1ccc(NC(=O)Cc2ccc(OC)cc2)cc1 (configuration not stated) | 2 | -12 | -2 | . | 2 | -31 | . | . | . | . | .
c1ccc2c(c1)CCN(C1=Nc3cccc4cccc1c34)C2 | -5 | 38 | 32 | . | 1 | 33* | 64* | 88* | 62* | 62* | 61*
COC(=O)Nc1ccc(S(=O)(=O)N2CCN(C)CC2)cc1 | 2 | -5 | -39 | 1 | 0 | 9 | . | . | . | . | .
Cc1cc(=O)[nH]c(=S)n1-c1ccccc1 | -2 | 2 | 9 | 0 | 1 | 14 | . | . | . | . | .
COc1ccc2c(c1)c(CC(=O)Nc1nnc(C3CC3)s1)c(C)n2C(=O)c1ccc(Cl)cc1 | . | 49 | . | . | . | 49* | 12 | 10 | 21* | -4 | 12*
CCN(C(=O)CSc1nnnn1C)c1c(N)n(Cc2ccccc2)c(=O)[nH]c1=O | 5 | -2 | -13 | . | 2 | -1 | . | . | . | . | .
CCCCc1n[nH]c2c1/C(=N/OCC)CC(C)(C)C2 | . | 11 | . | . | . | -36 | . | . | . | . | .
COC(=O)c1ccc(NC(=O)CN(c2ccc(C)cc2)S(=O)(=O)c2c(C)nn(C)c2C)cc1 | -9 | 41 | -2 | -6 | 3 | 40* | 24 | 36 | 48* | 35* | 36*
O=C(Nc1ccccc1)OC1CCC2CC1CCC2OC(=O)Nc1ccccc1 (configuration not stated) | 5 | 40 | 67* | 14 | 2 | 31* | 51* | 72* | 55* | 38* | 67*
O=C(N1CCN(c2ccccn2)CC1)C(Cl)(Cl)Cl | 6 | -3 | 9 | 2 | 1 | 8 | . | . | . | . | .
CN(C)CCCNC(=O)/C=C/c1ccc2c(c1)OCO2 | 4 | 9 | -7 | 3 | 1 | 12 | . | . | . | . | .
CCCCn1c(CCn2nc(C)c(Br)c2C)n[nH]c1=S | 0 | 13 | 4 | 1 | 2 | -8 | . | . | . | . | .
COc1cc(C(=O)NNC2=CC(=O)CC(C)(C)C2)cc(OC)c1OC | -1 | 32 | 0 | 2 | 4 | 44* | 3 | 2 | 7 | 6 | 9
N#C/C(=N/Nc1ccc(OC(F)(F)F)cc1)C(N)=S | . | 27 | . | . | . | 46* | 13 | 1 | -10 | -2 | 23*
